Format in all cases: biochemical
One assay deals with T1, GBA3 (Homo sapiens, UniProt Q9H227).
T1 sequence (Q9H227 1-469): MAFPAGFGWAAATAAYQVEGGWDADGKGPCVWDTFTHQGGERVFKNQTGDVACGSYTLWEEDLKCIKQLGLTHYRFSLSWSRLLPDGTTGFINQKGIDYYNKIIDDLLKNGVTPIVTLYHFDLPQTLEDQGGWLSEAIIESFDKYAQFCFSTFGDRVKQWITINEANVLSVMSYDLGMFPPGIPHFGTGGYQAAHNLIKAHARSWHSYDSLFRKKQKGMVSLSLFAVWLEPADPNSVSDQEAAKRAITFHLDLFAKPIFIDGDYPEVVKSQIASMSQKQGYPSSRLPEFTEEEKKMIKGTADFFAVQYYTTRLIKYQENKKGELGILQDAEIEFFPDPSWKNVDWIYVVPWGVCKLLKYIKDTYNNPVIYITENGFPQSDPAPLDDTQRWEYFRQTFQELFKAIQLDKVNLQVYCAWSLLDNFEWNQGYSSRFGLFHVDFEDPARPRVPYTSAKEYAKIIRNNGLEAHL
In words: Competitive ABPP against β-glucosidase probe 14, GBA3+ HEK293T lysate. The note with it: 5 from 30 to 0 μM, 1 h at 37 °C, pH 6.0.

The next assay concerns the target T2, GANAB (Mus musculus, UniProt Q8BHN3).
T2 sequence (Q8BHN3 33-944): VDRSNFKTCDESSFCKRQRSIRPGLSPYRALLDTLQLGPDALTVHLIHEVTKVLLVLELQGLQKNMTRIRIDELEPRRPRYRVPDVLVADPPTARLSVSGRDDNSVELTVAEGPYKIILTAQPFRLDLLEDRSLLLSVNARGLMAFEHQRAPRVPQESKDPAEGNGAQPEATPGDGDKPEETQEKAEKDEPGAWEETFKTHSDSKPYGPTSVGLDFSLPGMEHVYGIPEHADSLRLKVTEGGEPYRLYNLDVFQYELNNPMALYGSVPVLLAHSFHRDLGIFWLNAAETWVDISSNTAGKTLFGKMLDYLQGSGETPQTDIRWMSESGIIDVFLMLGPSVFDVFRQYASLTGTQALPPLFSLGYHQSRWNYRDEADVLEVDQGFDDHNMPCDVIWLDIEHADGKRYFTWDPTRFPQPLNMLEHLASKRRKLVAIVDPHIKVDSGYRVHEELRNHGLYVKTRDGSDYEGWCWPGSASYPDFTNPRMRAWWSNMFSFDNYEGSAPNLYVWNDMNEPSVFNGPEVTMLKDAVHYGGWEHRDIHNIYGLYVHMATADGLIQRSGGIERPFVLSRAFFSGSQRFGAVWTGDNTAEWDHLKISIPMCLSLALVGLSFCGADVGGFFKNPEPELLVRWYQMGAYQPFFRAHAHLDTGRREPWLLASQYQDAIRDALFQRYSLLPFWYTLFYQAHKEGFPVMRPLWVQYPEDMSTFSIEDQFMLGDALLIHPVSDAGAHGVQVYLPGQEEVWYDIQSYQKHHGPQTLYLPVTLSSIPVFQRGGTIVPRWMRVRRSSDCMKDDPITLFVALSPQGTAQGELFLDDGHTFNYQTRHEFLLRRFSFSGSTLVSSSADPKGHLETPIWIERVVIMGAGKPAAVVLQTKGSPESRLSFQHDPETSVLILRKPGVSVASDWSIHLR
T2 sequence (O08795 15-521 partner): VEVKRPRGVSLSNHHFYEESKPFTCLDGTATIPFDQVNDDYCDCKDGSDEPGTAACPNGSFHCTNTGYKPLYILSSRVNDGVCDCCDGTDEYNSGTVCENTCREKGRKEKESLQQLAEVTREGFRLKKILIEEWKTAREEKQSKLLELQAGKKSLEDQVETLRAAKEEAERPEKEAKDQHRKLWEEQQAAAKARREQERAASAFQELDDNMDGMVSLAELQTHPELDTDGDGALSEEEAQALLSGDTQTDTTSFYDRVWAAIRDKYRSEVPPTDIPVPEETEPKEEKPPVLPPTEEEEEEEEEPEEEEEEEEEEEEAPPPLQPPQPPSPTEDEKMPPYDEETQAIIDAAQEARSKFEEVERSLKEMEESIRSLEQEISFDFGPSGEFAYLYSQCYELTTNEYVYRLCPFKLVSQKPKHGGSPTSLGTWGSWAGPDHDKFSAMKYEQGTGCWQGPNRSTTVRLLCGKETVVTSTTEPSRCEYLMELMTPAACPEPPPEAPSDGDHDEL
In words: Competitive ABPP against probe 13 in mouse gastrointestinal lysate. The note with it: mouse intestine lysate, 1 h at 37 °C. A digest of the protocol: (§1)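 Mixed mouse duodenum, jejunum and ileum homogenates were made in 25 mM potassium phosphate pH 6.5 with protease inhibitors (40 μg protein). Held 5 min on ice in McIlvaine buffer pH 4 or 7. Incubated 1 h at 37 °C with test compound (final 150 to 0.005 μM, plus 0), then probe 13 for 30 min at 37 °C. Boiled in Laemmli buffer, 10% SDS–PAGE, Cy5 fluorescence scan.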

In another assay the target is T3, GBA1 (Mus musculus, UniProt P17439).
T3 sequence (P17439 20-515): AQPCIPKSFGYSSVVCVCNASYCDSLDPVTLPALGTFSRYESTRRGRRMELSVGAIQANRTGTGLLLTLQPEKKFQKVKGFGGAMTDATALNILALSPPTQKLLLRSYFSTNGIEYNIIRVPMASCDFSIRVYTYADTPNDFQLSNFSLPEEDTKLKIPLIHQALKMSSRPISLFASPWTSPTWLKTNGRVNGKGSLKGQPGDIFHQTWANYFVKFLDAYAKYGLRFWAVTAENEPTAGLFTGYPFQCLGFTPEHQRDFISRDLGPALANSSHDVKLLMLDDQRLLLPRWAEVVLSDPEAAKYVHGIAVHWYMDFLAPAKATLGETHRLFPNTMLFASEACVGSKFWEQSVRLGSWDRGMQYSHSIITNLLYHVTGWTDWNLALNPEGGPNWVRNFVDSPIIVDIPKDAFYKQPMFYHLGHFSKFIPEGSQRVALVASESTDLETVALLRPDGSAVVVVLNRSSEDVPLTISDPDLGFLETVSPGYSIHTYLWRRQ
The assay is described as above. The note with it: mouse intestine lysate, 1 h at 37 °C. A digest of the protocol:
as §1

Turning to `O=S1(=O)O[C@@H]2[C@H](O)[C@@H](O)[C@H](O)[C@@H](CO)[C@@H]2O1` [Compound 5, 1,6-epi-cyclophellitol cyclosulfate], the “inhibition of probe 14 labeling of GBA3” value at GBA3 is “no inhibition”. Also, at GANAB, the “inhibition of probe 13 labeling of GANAB” value was “inhibited”. The “competition of off-target probe 13 labeling of GBA1” value on GBA1 is recorded as “not outcompeted”.

The record behind these values is publication PMC5532717 (ACS Central Science, 2017).
